Results from ChEMBL document CHEMBL4330106, “A new class of pentapeptide KISS1 receptor agonists with hypothalamic-pituitary-gonadal axis activation” (Bioorg Med Chem Lett, 2019).

Tests used:
[1] = Stability in Sprague-Dawley rat serum assessed as parent compound remaining at 10 ug/ml measured after 120 mins by LC-MS/MS analysis; format: ADME, cell-free; settings: read-out: Stability
Summary of the method: (§1)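 10 µL of 10 μg/mL aqueous peptide stock added to 990 μL pre-warmed SD rat serum (final 0.1 μg/mL), 37 °C. Aliquots taken at 0, 5, 15, 30, 60, 120 min. Quenched with formic acid/methanol and acetonitrile, centrifuged, internal standard added, quantified by LC/MS/MS. Result is percent remaining; n = 2.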

[2] = Half life in Sprague-Dawley rat serum at 10 ug/ml by LC-MS/MS analysis; format: ADME, cell-free; summary of the method: as §1
[3] = Stability in Sprague-Dawley rat serum assessed as parent compound remaining at 10 ug/ml measured after 15 mins by LC-MS/MS analysis; format: ADME, cell-free; settings: read-out: Stability; summary of the method: as §1
[4] = Stability in Sprague-Dawley rat serum assessed as parent compound remaining at 10 ug/ml measured after 5 mins by LC-MS/MS analysis; format: ADME, cell-free; settings: read-out: Stability; summary of the method: as §1
[5] = Stability in Sprague-Dawley rat serum assessed as parent compound remaining at 10 ug/ml measured immediately by LC-MS/MS analysis; format: ADME, cell-free; settings: read-out: Stability; summary of the method: as §1
[6] = Stability in Sprague-Dawley rat serum assessed as parent compound remaining at 10 ug/ml measured after 60 mins by LC-MS/MS analysis; format: ADME, cell-free; settings: read-out: Stability; summary of the method: as §1
[7] = target: KiSS-1 receptor (Homo sapiens, UniProt Q969F8); assay: Agonist activity at human KISS1R expressed in CHO cells assessed as increase in calcium mobilization measured at 2 secs interval for 2 mins by fluo-4 NW dye based FLIPR assay; format: functional, cell-based
KiSS-1 receptor, sequence (Q969F8 whole entry): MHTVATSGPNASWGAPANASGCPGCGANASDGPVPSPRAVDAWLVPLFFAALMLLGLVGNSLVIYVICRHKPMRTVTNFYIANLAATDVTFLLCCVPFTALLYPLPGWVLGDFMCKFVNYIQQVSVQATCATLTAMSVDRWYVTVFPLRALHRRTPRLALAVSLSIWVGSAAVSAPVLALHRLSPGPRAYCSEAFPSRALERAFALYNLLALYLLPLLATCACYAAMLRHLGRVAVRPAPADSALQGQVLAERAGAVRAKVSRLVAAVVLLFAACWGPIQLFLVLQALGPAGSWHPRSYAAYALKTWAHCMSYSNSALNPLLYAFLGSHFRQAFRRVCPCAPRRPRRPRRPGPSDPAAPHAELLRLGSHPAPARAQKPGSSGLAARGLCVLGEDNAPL
Summary of the method: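 Ligand-induced Ca2+ rise in CHO cells expressing human KISS1R, read on a fluorometric imaging plate reader (FLIPR); agonist potency reported as EC50 (nM).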

[8] = Stability in Sprague-Dawley rat serum assessed as parent compound remaining at 10 ug/ml measured after 30 mins by LC-MS/MS analysis; format: ADME, cell-free; settings: read-out: Stability; summary of the method: as §1

remaining at 2 h, 10 ug/ml [1]: < 0.5%
half-life at 10 ug/ml [2]: < 5 min
remaining at 0.25 h, 10 ug/ml [3]: < 0.5%
remaining at 5 min, 10 ug/ml [4]: 1.5%
remaining at 0 min, 10 ug/ml [5]: 100%
remaining at 1 h, 10 ug/ml [6]: < 0.5%
EC50 [7]: 0.087 nM
remaining at 0.5 h, 10 ug/ml [8]: < 0.5%
Compound: CC(C)C[C@H](NC(=O)CNC(=O)[C@H](Cc1ccccc1)NC(=O)[C@H](CO)NC(=O)[C@H](CC(N)=O)NC(=O)[C@H](Cc1c[nH]c2ccccc12)NC(=O)[C@H](CC(N)=O)NC(=O)[C@@H](N)Cc1ccc(O)cc1)C(=O)N[C@@H](CCCNC(=N)N)C(=O)N[C@@H](Cc1ccccc1)C(N)=O [KISSPEPTIN-10]
